In paper PMC4013241 (Molecular cancer therapeutics, 2014):
Marks after values point to notes of the source that are not given here.

Key:
U87 cells [1] = assay: Annexin V apoptosis by flow cytometry; type: cell-based, human; conditions: 24 h
Outline: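 U87 cells in 12-well plates, cultured overnight, then exposed 24 h to test compound (6.3 μM), an EGFR inhibitor (13.3 μM) or both. Floating and attached cells were pooled and stained with Annexin V-FITC (10 μg/ml) in HEPES-buffered saline (pH 7.4) with Ca2+ and Mg2+. Flow cytometry at 5000 events/sample. Reported as mean ± S.D. of three experiments.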

U87 cells [2] = assay: Flow cytometric cell cycle analysis; type: cell-based, human; conditions: 24 h
[3] = system: 40S ribosomal protein S6 [rpS6] phosphorylation; assay: Western blot of phosphorylated rpS6 in U87 cells; type: cell-based, human; conditions: 6.3 μM, 1 h, mean ± S.D.
Outline: (§1)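 U87 cells in DMEM with 10% FBS at 37°C, 5% CO2, grown on 10 cm plates and exposed to test compound for 1 h. Lysed on ice in buffer containing PMSF, phosphatase and protease inhibitors; 20 μg protein run on SDS-PAGE and blotted to PVDF. Detected with IRDye/Alexa 680 secondaries and quantified by Odyssey imaging against total protein and β-actin, relative to control. Blots repeated at least three times.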

VEGFR3 = VEGFR3 (Homo sapiens, UniProt P35916); assay: Biochemical kinase screen
[4] = system: panel of 11 glioma models including a patient-derived model [GBM10]; assay: SRB cytotoxicity assay, panel of glioma models; type: cell-based, human; conditions: compared with U87 cells; Fig. S1
[5] = system: p-Akt in intracerebral U87 brain tumors; assay: In vivo pharmacodynamics: p-Akt in brain tumor; design: species or system mouse; conditions: for p-Akt nadir, of control: within 30 min
Outline: (§2)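 NIH Swiss nude mice carried U87 cells (10^6 in 10 μl PBS) implanted stereotactically into the caudate putamen. Test compound was given as an IV tail-vein bolus of 5 or 25 mg/kg, or 25 mg/kg 1 h after oral EGFR inhibitor (200 mg/kg). Tumours were collected from 5 min to 10 h (17 h with co-dosing) and lysed at 20 μl buffer/mg. Phospho/total Akt and Erk were measured by MSD as percent of control, at least three mice per time point. ABEC was reported in %-h.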

p-C-Raf S259 = assay: Western blot of p-C-Raf S259 in U87 or U87PTEN cells; type: cell-based, human; conditions: 6.3 μM, 1 h
Outline: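 U87 or PTEN-expressing U87 cells in 6-well plates were pretreated 1 h with vehicle, 50 μM LY294002 or 1 μM wortmannin. Test compound was then added at 6.3 μM for 1 h. Lysates (20 μg protein) were resolved by SDS-PAGE, transferred to PVDF, blocked in 5% milk and immunoblotted.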

p-mTOR [S2481 and 2448] = assay: Immunoblot of p-mTOR in U87 cells; type: cell-based, human; conditions: 6.3 μM ON123300 alone or with 13.3 μM GFN, 1 h
Outline: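 U87 cells were treated 1 h with 6.3 μM test compound, 13.3 μM EGFR inhibitor or both. Lysis buffer held PMSF plus phosphatase and protease inhibitors; lysates were sonicated and spun at 21,000 × g. 20 μg protein per lane went on SDS-PAGE and PVDF, blocked in 5% milk. Primary antibody was 1 h at room temperature or overnight at 4°C. Bands quantified densitometrically as percentages; mean ± S.D. of three experiments.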

P70S6K phosphorylation = assay: Western blot of phosphorylated P70S6K in U87 cells; type: cell-based, human; conditions: 6.3 μM, 1 h, mean ± S.D.
Outline: as §1

[6] = In vivo pharmacokinetics in mice bearing intracerebral U87 tumors; design: species or system mouse; conditions: for AUC / Kp / Tmax / clearance / Vd / half-life: NIH Swiss nude, mouse, iv; for Kp: Pbt (brain tumor partition coefficient, AUCbt/AUCp); for clearance: CL; for Vd: Vss; for half-life: t½; for peak concentration in brain: at 5 min
Outline: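 Same intracerebral U87 nude-mouse model, single IV tail-vein bolus of 5 or 25 mg/kg. Plasma, normal brain and tumour were taken from 3–4 mice per time point (5 min–10 h). Tissues were saline-rinsed and homogenised 20% w/w in water. Samples (10 μl) were protein-precipitated with 40 μl cold acetonitrile and quantified by ESI LC/MS/MS. Noncompartmental analysis; AUC to last observable concentration by linear-log interpolation.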

p-Akt [7] = assay: p-Akt in U87 cells by western blot / MSD assay; type: cell-based, human; conditions: 6.3 μM
Outline: (§3)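 U87 cells received increasing test compound concentrations for 1 h, or 6.3 μM over a time course. Phospho- and total Akt/Erk were measured by western blot or MSD multispot immunoassay, loading 20 μg (Akt) or 5 μg (Erk) lysate in duplicate. Plates were incubated overnight at 4°C, then detection antibody for 2 h at room temperature. Signals were background-corrected; phospho/total percentage expressed relative to control.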

[8] = system: p-Erk in intracerebral U87 brain tumors; assay: In vivo pharmacodynamics: p-Erk in brain tumor; design: species or system mouse
Outline: as §2

p-Akt [9] = assay: p-Akt in GBM39 cells; type: cell-based; conditions: Homo sapiens, GBM39, read-out: nadir p-Akt inhibition relative to the control
[10] = system: phosphorylated Akt, CREB, JNK pan, Erk, p38γ; assay: Human phospho-MAPK array in U87 cells; type: cell-based; conditions: 6.3 μM, 1 h
Outline: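 U87 cells on 10 cm plates were exposed to 6.3 μM test compound for 1 h, rinsed in cold PBS and lysed at 1 × 10^7 cells/ml, rocking 30 min at 4°C. 200 μg of supernatant protein was mixed with detection antibody cocktail for 1 h at room temperature. The mixture was applied to array membranes overnight at 4°C, then streptavidin-HRP for 30 min. Chemiluminescent spots were recorded on X-ray film.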

Akt = assay: Biochemical kinase screen
Rb S780 phosphorylation = assay: Western blot of phosphorylated Rb S780 in U87 cells; type: cell-based, human; conditions: 6.3 μM, 1 h, mean ± S.D.
Outline: as §1

p-Erk [11] = assay: p-Erk in GBM39 cells; type: cell-based, human; conditions: 4μM
ABC transporters = conditions: based on previous studies; cited from earlier work
p-Erk [12] = assay: p-Erk in U87 cells by western blot / MSD assay; type: cell-based, human
Outline: as §3

[13] = system: p-Akt, phosphorylation of its downstream proteins and p-Erk; assay: Western blot of p-Akt, its downstream proteins and p-Erk in U87 cells; type: cell-based, human; conditions: 70 μM ON1231120 or 10 μM ON1231320, 1 h
Outline: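 U87 cells on 10 cm plates, 1 h exposure to test compound. Lysates were prepared in buffer with PMSF and phosphatase/protease inhibitors, sonicated, held 30 min on ice and cleared at 21,000 × g for 10 min at 4°C. Blotting used 20 μg protein on SDS-PAGE and PVDF, blocked in 5% nonfat milk. Primary antibodies 1 h at room temperature or overnight at 4°C.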

[14] = plasma, 5 mg/kg, ON123300 5 mg/kg IV
[15] = plasma, 25 mg/kg, ON123300 25 mg/kg IV

Sequence of VEGFR3 (P35916 25-1363): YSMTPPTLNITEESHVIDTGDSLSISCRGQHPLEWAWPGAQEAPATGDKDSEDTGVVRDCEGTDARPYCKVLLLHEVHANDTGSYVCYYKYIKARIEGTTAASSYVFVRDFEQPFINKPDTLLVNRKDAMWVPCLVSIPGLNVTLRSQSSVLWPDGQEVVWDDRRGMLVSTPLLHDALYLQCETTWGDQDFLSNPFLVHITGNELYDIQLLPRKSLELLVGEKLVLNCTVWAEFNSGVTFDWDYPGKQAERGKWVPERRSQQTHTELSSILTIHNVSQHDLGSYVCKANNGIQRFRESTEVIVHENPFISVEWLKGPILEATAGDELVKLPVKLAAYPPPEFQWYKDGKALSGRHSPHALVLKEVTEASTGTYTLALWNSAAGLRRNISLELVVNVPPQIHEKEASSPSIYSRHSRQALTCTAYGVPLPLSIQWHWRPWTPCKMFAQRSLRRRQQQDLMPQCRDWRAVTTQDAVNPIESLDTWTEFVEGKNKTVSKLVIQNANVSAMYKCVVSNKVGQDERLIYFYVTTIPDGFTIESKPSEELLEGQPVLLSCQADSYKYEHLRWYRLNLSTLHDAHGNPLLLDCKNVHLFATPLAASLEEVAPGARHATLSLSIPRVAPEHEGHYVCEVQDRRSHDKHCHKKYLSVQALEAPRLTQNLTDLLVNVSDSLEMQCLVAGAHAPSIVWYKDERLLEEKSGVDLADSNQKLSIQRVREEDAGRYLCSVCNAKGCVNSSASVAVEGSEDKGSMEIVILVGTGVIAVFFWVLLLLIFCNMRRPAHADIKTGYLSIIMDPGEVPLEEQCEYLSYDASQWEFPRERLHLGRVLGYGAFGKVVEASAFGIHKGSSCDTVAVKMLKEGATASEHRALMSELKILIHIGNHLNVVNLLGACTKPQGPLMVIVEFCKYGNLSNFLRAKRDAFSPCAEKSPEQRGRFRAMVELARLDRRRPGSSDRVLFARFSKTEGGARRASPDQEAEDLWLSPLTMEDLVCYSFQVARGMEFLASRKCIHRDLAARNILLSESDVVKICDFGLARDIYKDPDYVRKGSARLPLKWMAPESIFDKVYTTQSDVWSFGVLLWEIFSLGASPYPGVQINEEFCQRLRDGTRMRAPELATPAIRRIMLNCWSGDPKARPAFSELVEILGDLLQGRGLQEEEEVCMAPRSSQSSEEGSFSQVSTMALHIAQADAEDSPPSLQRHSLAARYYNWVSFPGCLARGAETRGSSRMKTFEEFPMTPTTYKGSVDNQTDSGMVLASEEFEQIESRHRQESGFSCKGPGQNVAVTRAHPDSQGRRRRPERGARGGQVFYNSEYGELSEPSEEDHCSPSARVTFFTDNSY

COc1cc2ncnc(Nc3ccc(F)c(Cl)c3)c2cc1OCCCN1CCOCC1 [GFN, gefitinib, reference compound]
apoptotic cell death (Annexin V staining) (U87 cells [1]): did not cause apoptotic cell death
percentage of cells in the G1 phase (U87 cells [2]; 13.3 μM GFN, control 66 ± 0.9%): 80.9 ± 2.5%

CN1CCN(c2ccc(Nc3ncc4cc(C#N)c(=O)n(C5CCCC5)c4n3)cc2)CC1 [ON123300]
phosphorylation of rpS6 relative to control [3]: 60.5% ± 1.0
inhibitory action against VEGFR3 (VEGFR3): appreciable inhibitory action
inhibition of cell proliferation in a panel of 11 glioma models [4]: quite comparable to that observed to U87 cells
change in p-Akt ABEC from 5 mg/kg to 25 mg/kg ([5]; IV): 5 fold
ABEC p-Akt ([5]; ON123300 5 mg/kg IV): 63.2 %_h
p-Akt nadir, of control ([5]; ON123300 5 mg/kg IV): 73%
ABEC p-Akt ([5]; ON123300 25 mg/kg IV): 304.9 %_h
ABEC p-Akt ([5]; ON123300 25 mg/kg IV 1 h after oral 200 mg/kg GFN): 765.0 %_h
ABEC p-Akt ([5]; ON123300 25 mg/kg IV plus oral 200 mg/kg GFN): 765 %-h
p-Akt nadir ([5]; ON123300 25 mg/kg IV plus oral 200 mg/kg GFN, at 4 h after the ON123300 dose): about 30%
p-Akt level at 10 h ([5]; ON123300 25 mg/kg IV, 10 h): ~60%
p-Akt nadir, of control ([5]; ON123300 25 mg/kg IV): 60%
p-C-Raf S259 expression (p-C-Raf S259): partially decreased
expression of p-mTOR S2448 (p-mTOR [S2481 and 2448]): 86% ± 3.1
expression of p-mTOR S2481 (p-mTOR [S2481 and 2448]): 102% ± 5.2
phosphorylation of P70S6K relative to control (P70S6K phosphorylation): 31.8 %± 2.1
AUC ([6]; brain tumor, 5 mg/kg, AUCbt, ON123300 5 mg/kg IV): 6890 ng·h/mL
Kp ([6]; brain tumor, 5 mg/kg, ON123300 5 mg/kg IV): 5.7
AUC ([6]; brain tumor, 25 mg/kg, AUCbt, brain tumor, ON123300 25 mg/kg IV 1 h after oral 200 mg/kg GFN): 49400 ng·h/mL
AUC ([6]; brain tumor, 25 mg/kg, AUCbt, ON123300 25 mg/kg IV): 63200 ng·h/mL
Kp ([6]; brain tumor, 25 mg/kg, ON123300 25 mg/kg IV): 15
Tmax ([6]; brain tumor, 25 mg/kg, Tmax brain tumor, ON123300 25 mg/kg IV): 1 h
AUC ([6]; brain, 5 mg/kg, AUCb, ON123300 5 mg/kg IV): 3120 ng·h/mL
AUC ([6]; brain, 25 mg/kg, AUCb, ON123300 25 mg/kg IV): 11700 ng·h/mL
Tmax ([6]; brain, 25 mg/kg, Tmax brain, ON123300 25 mg/kg IV): 0.083 h
AUC ([6]; plasma, 5 mg/kg, AUCp, ON123300 5 mg/kg IV): 1210 ng·h/mL
clearance [6, 14]: 69.1 mL/min/kg
Vd ([6]; plasma, 5 mg/kg, plasma, ON123300 5 mg/kg IV): 3.6 L/kg
half-life [6, 14]: 1.5 h
AUC ([6]; plasma, 25 mg/kg, AUCp, ON123300 25 mg/kg IV): 4220 ng·h/mL
clearance [6, 15]: 98.7 mL/min/kg
Vd ([6]; plasma, 25 mg/kg, plasma, ON123300 25 mg/kg IV): 10.2 L/kg
half-life [6, 15]: 1.5 h
reduction in the total clearance of ON123300 in the presence of GFN ([6]; ON123300 25 mg/kg IV, oral 200 mg/kg GFN): 33%
Cmax brain tumor ([6]; brain tumor, ON123300 5 mg/kg IV): 6493 ng/mL
Cmax brain tumor ([6]; brain tumor, ON123300 25 mg/kg IV): 27250 ng/mL
Cmax brain tumor ([6]; brain tumor, ON123300 25 mg/kg IV 1 h after oral 200 mg/kg GFN): 20900 ng/mL
peak concentration in brain ([6]; brain, ON123300 5 mg/kg IV): 5735 ng/g
peak concentration in brain ([6]; brain, ON123300 25 mg/kg IV): 12432 ng/g
Cmax brain ([6]; brain, ON123300 25 mg/kg IV): 12432.5 ng/mL
Cmax brain ([6]; brain, ON123300 25 mg/kg IV 1 h after oral 200 mg/kg GFN): 16300 ng/mL
increase in AUCp from 5 mg/kg to 25 mg/kg ([6]; plasma, IV): 3.5 fold
time of p-Akt nadir (p-Akt [7]): 30 min
phosphorylation of Akt relative to control (p-Akt [7]; 1 h, western blot, mean ± S.D.): 40.1% ± 5.7
p-Erk spike at 5 min ([8]; ON123300 5 mg/kg IV, 5 min): 159%
p-Erk maximum relative to baseline ([8]; ON123300 25 mg/kg IV): 161%
p-Erk, of control, at 17 h ([8]; ON123300 25 mg/kg IV plus oral 200 mg/kg GFN, 17 h following the ON123300 dose): 80%
p-Erk peak activation ([8]; ON123300 25 mg/kg IV plus oral 200 mg/kg GFN, at 5 min): 120%
ABEC p-Erk ([8]; ON123300 25 mg/kg IV plus oral 200 mg/kg GFN, below the baseline): 273.9 %-h
ABEC p-Erk ([8]; ON123300 25 mg/kg IV, ABEC above the baseline): 144.1^# %_h
ABEC p-Erk ([8]; ON123300 25 mg/kg IV, above the baseline): 144 %-h
inhibition at 4 µM (p-Akt [9]): 55%
p-Erk and p38γ levels [10]: increased
phosphorylated Akt, CREB and JNK pan expression levels [10]: decreased
direct inhibition of Akt (Akt): did not directly inhibit
phosphorylation of Rb S780 relative to control (Rb S780 phosphorylation): 54.5% ± 6.3
peak p-Erk activation relative to the control (p-Erk [11]): 174%
apoptotic cell death (Annexin V staining) (U87 cells [1]): induced cell death by apoptosis in a dose-dependent manner
increase in the percentage of cells in the G2/M phase vs control (U87 cells [2]): ~2.5 fold
percentage of cells in the G2/M phase (U87 cells [2]; 6.3 μM ON123300 alone or with 13.3 μM GFN, control 10.4 ± 0.6%): 38.2 ± 01.4%
substrate for the ABC transporters (ABC transporters): unlikely to be a substrate
p-Erk relative to control (p-Erk [12]; 6.3 μM, 1 h, western blot, mean ± S.D.): 120 % ± 6.9
p-Erk elevation relative to pre-treatment (p-Erk [12]; 6.3 μM, over 6 h): about 2 fold
concentration giving 100% increase in p-Erk compared to vehicle (p-Erk [12]; 1 h, western blot and MSD): about 7 μM

Cn1c(=O)c(S(=O)(=O)c2ccc(F)cc2F)cc2cnc(Nc3ccc4[nH]ccc4c3)nc21 [ON1231320]
effects on p-Akt, its downstream proteins and p-Erk [13]: negligible effects
